Experimental data taken from ChEMBL document CHEMBL1153412, “Synthesis and anti-hepatitis B virus activities of Matijing-Su derivatives” (Bioorg Med Chem, 2009).
Activity calls are given as the source filed them. The rule behind the calls is not given here. Square brackets hold non-standard residues; d marks the D form. Peptide text beside a SMILES is read from it. * marks the point of attachment. Phe(4-NO2) = N[C@@H](Cc1ccc([N+](=O)[O-])cc1)C(=O)O; Phe(4-NH2) = Nc1ccc(C[C@H](N)C(=O)O)cc1; Propionyl = CCC(=O)*; Bz = O=C(c1ccccc1)*

Tests used:
Hepatitis B virus [1] = test: Antiviral activity against HBV in human HepG2(2.2.15) cells assessed as inhibition of HBeAg production after 9 days by enzyme immunoassay; type: functional, organism-based
Procedure, shortened: (§1)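 2.2.15 cells seeded at 1.0 × 10⁵ cells/mL in MEM with 10% FBS for 24 h. After attachment, exposed to 50, 25 or 12.25 µg/mL in fresh DMEM, 4 wells per concentration, for 9 d, with medium changed every 3 d. Supernatant HBsAg and HBeAg measured by semiquantitative EIA kits on days 6 and 9. Untreated cells as control. Run twice.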

[2] = Cytotoxicity against human HepG2(2.2.15) cells treated for 9 days measured after 24 hrs of last treatment by neutral red uptake assay; type: cell-based; conditions: read-out: TC50
Procedure, shortened: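 Confluent 2.2.15 cells treated as for the antiviral assay, 0.2 mL medium per well, with untreated control wells on each plate. Neutral red dye uptake read as absorbance at 510 nm relative to untreated cells, 24 h after day 9 of treatment.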

[3] = Selectivity index, ratio of TC50 for human HepG2(2.2.15) cells to IC50 for HBV
Hepatitis B virus [4] = test: Antiviral activity against HBV in human HepG2(2.2.15) cells assessed as inhibition of HBsAg production after 9 days by enzyme immunoassay; type: functional, organism-based; procedure, shortened: as §1
Hepatitis B virus [5] = test: Antiviral activity against HBV in human HepG2(2.2.15) cells assessed as inhibition of viral genome replication after 9 days by Southern blot hybridization; type: functional, organism-based; conditions: HepG2 2.2.15, 216 h
Procedure, shortened: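 Confluent 2.2.15 cultures in RPMI 1640 with 2% FBS received daily doses, with medium and drug renewed each day. Intracellular HBV DNA quantified by Southern blot hybridization. IC50 calculated by […].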

Row | Structure (SMILES) | Activity (Hepatitis B virus [1]) | CC50 at 216 h [2] | Selectivity Index [3] | Activity (Hepatitis B virus [4]) | IC50 (Hepatitis B virus [5])
1 | O=C(N[C@@H](Cc1ccc([N+](=O)[O-])cc1)C(=O)N[C@@H](Cc1ccccc1)C(=O)O)c1ccccc1 (Bz-[Phe(4-NO2)]-Phe-OH) | inactive | 841 µM | 15.52 | inactive | 54.2 µM
2 | O=C(N[C@@H](Cc1ccc([N+](=O)[O-])cc1)C(=O)N[C@H](CO)Cc1ccccc1)c1ccccc1 | inactive | 119 µM |  | inactive | 
3 | Cc1ccc(C(=O)N[C@@H](Cc2ccccc2)C(=O)N[C@H](CO)Cc2ccccc2)cc1 | inactive | 1860 µM |  | inactive | 
4 | O=C(N[C@@H](Cc1ccccc1)C(=O)N[C@H](CO)Cc1ccccc1)c1ccccc1 | inactive | 574 µM |  | inactive | 
5 | Cc1cccc(C(=O)N[C@@H](Cc2ccccc2)C(=O)N[C@H](CO)Cc2ccccc2)c1 | inactive | 185 µM | 3.06 | inactive | 60.5 µM
6 | O=C(N[C@@H](Cc1ccccc1)C(=O)N[C@@H](Cc1ccccc1)C(=O)O)c1ccccc1 (Bz-Phe-Phe-OH) | inactive | 313 µM | 12.36 | inactive | 25.4 µM
7 | O=C(N[C@@H](Cc1ccccc1)C(=O)N[C@H](CO)Cc1ccccc1)c1ccc(Cl)cc1 | inactive | 65.8 µM | 28.29 | inactive | 2.33 µM
8 | CCC(=O)Nc1ccc(C[C@H](NC(=O)[C@H](Cc2ccccc2)NC(=O)c2ccccc2)C(=O)O)cc1 (Bz-Phe-[Phe(4-NH2)](Propionyl)-OH) | inactive | 1150 µM |  | inactive | 
9 | CC(=O)Nc1ccc(C[C@H](NC(=O)c2ccccc2)C(=O)N[C@H](CO)Cc2ccccc2)cc1 | inactive | 93.8 µM | 23.82 | inactive | 3.94 µM
10 | O=C(N[C@@H](Cc1ccccc1)C(=O)N[C@@H](Cc1ccc(O)cc1)C(=O)O)c1ccccc1 (Bz-Phe-Tyr-OH) | inactive |  |  | inactive | 
11 | O=C(N[C@@H](Cc1ccccc1)C(=O)N[C@H](CO)Cc1ccc([N+](=O)[O-])cc1)c1ccccc1 | inactive | 117 µM |  | inactive | 
12 | Nc1ccn([C@@H]2CS[C@H](CO)O2)c(=O)n1 [LAMIVUDINE] |  | 3430 µM | 41.59 |  | 82.4 µM
13 | CC(=O)Nc1ccc(C[C@@H](CO)NC(=O)[C@H](Cc2ccccc2)NC(=O)c2ccccc2)cc1 | inactive | 164 µM |  | inactive | 
14 | CC(=O)Nc1ccc(C[C@H](NC(=O)[C@H](Cc2ccccc2)NC(=O)c2ccccc2)C(=O)O)cc1 (Bz-Phe-[Phe(4-NH2)](Ac)-OH) | inactive |  |  | inactive | 
15 | O=C(N[C@@H](Cc1ccccc1)C(=O)N[C@H](CO)Cc1ccccc1)c1ccccc1Cl | inactive | 382 µM |  | inactive | 
